ChEMBL document CHEMBL1137356, “Tricyclic imidazoline derivatives as potent and selective adenosine A1 receptor antagonists” (J Med Chem, 2006)
Each block holds one compound with its values, some of them ahead of it.

Tests used:
Adenosine receptor A1 [1] = target: T1, Adenosine receptor A1 (Rattus norvegicus, UniProt P25099); assay: Intrinsic activity at adenosine A1 receptor assessed as blockade of CPA in isolated spontaneously beating rat atria; format: functional; conditions: read-out: pA2 (converted)
T1 sequence (P25099 whole entry): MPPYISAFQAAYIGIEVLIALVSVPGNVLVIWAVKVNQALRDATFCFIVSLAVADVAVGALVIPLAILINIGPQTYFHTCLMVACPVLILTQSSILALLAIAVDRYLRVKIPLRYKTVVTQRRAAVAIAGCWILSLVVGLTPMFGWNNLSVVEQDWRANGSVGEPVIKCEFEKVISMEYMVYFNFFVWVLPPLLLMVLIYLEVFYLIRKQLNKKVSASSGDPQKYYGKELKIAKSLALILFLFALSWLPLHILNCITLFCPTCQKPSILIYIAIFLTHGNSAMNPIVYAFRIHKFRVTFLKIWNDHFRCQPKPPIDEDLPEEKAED

Adenosine receptor A1 [2] = target: T2, Adenosine receptor A1 (Homo sapiens, UniProt P30542); assay: Displacement of [125I]ABA from human adenosine A1 receptor
T2 sequence (P30542 whole entry): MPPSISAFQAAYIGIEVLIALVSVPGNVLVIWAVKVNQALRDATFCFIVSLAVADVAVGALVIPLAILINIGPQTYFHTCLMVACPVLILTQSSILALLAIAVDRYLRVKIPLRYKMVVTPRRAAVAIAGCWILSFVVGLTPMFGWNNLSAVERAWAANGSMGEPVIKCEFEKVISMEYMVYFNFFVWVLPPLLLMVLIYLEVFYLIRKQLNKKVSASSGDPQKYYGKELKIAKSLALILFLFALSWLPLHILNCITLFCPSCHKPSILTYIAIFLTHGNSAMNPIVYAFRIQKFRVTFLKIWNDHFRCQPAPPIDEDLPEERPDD

Adenosine receptor A2b = target: T3, Adenosine receptor A2b (Homo sapiens, UniProt P29275); assay: Displacement of [125I]3-(4-aminobenzyl)-8-phenyloxyacetate-1-propyl-xanthine from human adenosine A2B receptor
T3 sequence (P29275 whole entry): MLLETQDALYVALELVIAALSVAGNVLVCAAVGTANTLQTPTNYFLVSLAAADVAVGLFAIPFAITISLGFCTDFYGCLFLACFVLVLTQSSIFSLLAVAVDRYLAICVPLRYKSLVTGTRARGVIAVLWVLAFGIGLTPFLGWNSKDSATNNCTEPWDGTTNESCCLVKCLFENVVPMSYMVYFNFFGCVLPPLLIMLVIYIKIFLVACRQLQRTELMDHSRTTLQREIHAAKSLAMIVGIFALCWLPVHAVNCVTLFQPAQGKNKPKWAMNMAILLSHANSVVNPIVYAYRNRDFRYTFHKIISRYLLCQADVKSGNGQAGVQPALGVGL

Adenosine receptor A2a [3] = target: Adenosine receptor A2a (Rattus norvegicus, UniProt P30543); assay: Displacement of [3H]ZM-241385 from adenosine A2A receptor in rat striatal membrane; format: cell membranes, Striatum
Chain of Adenosine receptor A2a (Rattus norvegicus, UniProt P30543) (P30543 whole entry): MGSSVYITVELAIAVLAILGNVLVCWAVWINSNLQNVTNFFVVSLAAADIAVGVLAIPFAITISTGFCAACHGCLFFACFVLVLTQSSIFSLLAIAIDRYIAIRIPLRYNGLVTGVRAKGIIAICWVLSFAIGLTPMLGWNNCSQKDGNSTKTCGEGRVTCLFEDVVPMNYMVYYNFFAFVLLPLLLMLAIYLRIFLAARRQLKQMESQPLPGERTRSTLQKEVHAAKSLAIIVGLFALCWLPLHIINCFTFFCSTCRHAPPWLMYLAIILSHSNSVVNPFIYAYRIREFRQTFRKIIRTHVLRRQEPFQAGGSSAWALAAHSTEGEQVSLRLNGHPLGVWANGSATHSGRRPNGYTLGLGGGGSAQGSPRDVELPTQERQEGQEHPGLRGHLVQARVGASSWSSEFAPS
Method in brief: (§1)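 Rat brain membranes (cerebral cortex for A1, striatum for A2A) homogenized in 10 mM EDTA/10 mM Na-HEPES pH 7.4 with protease inhibitors, washed, stored at -80 °C. 40-70 µg protein incubated in triplicate with radioligand plus seven competitor concentrations in HEPES/EDTA buffer with 2 units/mL adenosine deaminase, 2.5 h, 21 °C. A1: [3H]DPCPX 2 nM, nonspecific with 10 µM NECA; A2A: [3H]ZM241385 0.5-1.2 nM, nonspecific with 10 µM XAC. GF/C filtration; single-site fit, Cheng-Prusoff Ki.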

Adenosine receptor A3 = target: T4, Adenosine receptor A3 (Homo sapiens, UniProt P0DMS8); assay: Displacement of [125I]ABA from human adenosine A3 receptor
T4 sequence (P0DMS8 whole entry): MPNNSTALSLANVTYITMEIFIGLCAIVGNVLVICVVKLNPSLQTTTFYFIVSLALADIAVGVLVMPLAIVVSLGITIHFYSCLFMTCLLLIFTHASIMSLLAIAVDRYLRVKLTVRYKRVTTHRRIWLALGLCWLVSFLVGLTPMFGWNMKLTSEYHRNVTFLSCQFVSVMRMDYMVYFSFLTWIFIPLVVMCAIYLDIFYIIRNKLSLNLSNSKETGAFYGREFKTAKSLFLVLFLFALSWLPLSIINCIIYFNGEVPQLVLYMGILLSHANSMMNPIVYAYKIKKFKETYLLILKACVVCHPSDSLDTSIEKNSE

Adenosine receptor A2a [4] = target: Adenosine receptor A2a (Homo sapiens, UniProt P29274); assay: Displacement of [125I]ZM-241385 from human adenosine A2A receptor
Chain of Adenosine receptor A2a (Homo sapiens, UniProt P29274) (P29274 whole entry): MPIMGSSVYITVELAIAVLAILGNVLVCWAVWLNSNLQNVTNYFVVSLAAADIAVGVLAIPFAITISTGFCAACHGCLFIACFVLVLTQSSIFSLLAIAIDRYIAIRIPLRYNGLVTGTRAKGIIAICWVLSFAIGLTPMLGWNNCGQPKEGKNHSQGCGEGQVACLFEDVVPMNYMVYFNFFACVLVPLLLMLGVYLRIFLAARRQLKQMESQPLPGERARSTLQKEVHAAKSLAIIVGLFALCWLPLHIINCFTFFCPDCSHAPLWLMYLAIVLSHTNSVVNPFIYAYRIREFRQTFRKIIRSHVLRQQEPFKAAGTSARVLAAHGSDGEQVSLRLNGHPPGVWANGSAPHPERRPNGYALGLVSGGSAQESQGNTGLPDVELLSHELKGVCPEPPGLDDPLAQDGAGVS

Adenosine receptor A1 [5] = target: T1, Adenosine receptor A1; assay: Displacement of [3H]DPCPX from adenosine A1 receptor in rat cerebral cortex; format: tissue-based; method in brief: as §1
[6] = target: Adenosine receptor A2a (Rattus norvegicus) (UniProt P30543); assay: Displacement of [3H]ZM-241385 from adenosine A2A receptor in rat striatal membrane at 10 uM relative to control; format: cell membranes; conditions: Striatum
Chain of Adenosine receptor A2a (Rattus norvegicus) (P30543 whole entry): as the sequence (P30543 whole entry) above

[7] = target: Adenosine receptors; A1 & A2b (Homo sapiens) (UniProt P30542+P29275); assay: Selectivity for human adenosine A1 receptor over adenosine A2B receptor; format: protein assay
[8] = target: Adenosine receptors; A1 & A2a (Homo sapiens) (UniProt P30542+P29274); assay: Selectivity for human adenosine A1 receptor over adenosine A2A receptor; format: protein assay
Rattus norvegicus [9] = assay: Sodium excretion level in po dosed rat diuresis model; format: ADME, organism-based
Method in brief: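 Rats held in metabolic cages and dosed by gavage as 0.5% cmc suspension at several doses; urine collected for 4 h and sodium excretion (UNaV) measured.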

Rattus norvegicus [10] = assay: Volume of distribution in rat at 1 mg/kg, po; format: ADME, organism-based; set-up: dose 1 mg/kg, route oral; conditions: in vivo
Method in brief: (§2)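 Rats given 1 mg/kg orally and intravenously to obtain pharmacokinetic parameters.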

[11] = Clearance in rat at 1 mg/kg, po; format: ADME, organism-based; set-up: dose 1 mg/kg, route oral; conditions: in vivo; method in brief: as §2
[12] = Oral bioavailability in rat at 1 mg/kg, iv and po; format: ADME, organism-based; conditions: in vivo; method in brief: as §2
[13] = Half life in rat 1 mg/kg, po; format: ADME, organism-based; set-up: dose 1 mg/kg, route oral; conditions: in vivo; method in brief: as §2
[14] = AUC(last) in rat at 1 mg/kg, po; format: ADME, organism-based, Plasma; set-up: time 0 - last, dose 1 mg/kg, route oral; conditions: plasma; method in brief: as §2
[15] = Aqueous solubility of the compound; format: physicochemical

Kb (Adenosine receptor A1 [1]): 1.32 nM
Ki (Adenosine receptor A1 [2]): 22 nM
Ki (Adenosine receptor A2b): 580 nM
Ki (Adenosine receptor A2a [3]): 2700 nM
Ki (Adenosine receptor A3): > 10000 nM
Ki (Adenosine receptor A2a [4]): 4400 nM
Ki (Adenosine receptor A1 [5]): 6 nM
Structure (SMILES): CCCN1C(=O)N2C[C@@H](CC)N=C2c2[nH]c(C34CCC(O)(CC3)CC4)nc21

Activity [6]: 70%
Ki (Adenosine receptor A1 [5]): > 100 nM
Structure (SMILES): CCCN1C(=O)N2C[C@H](CC)N=C2c2[nH]c(C34CCC(O)(CC3)CC4)nc21

Activity [6]: 48%
Structure (SMILES): CCCN1C(=O)N2C[C@@H](CC)N=C2c2[nH]c(C34CCC(C(=O)O)(CC3)CC4)nc21

Activity [6]: 77%
Ki (Adenosine receptor A1 [5]): > 100 nM
Structure (SMILES): CCCN1C(=O)N2CCN=C2c2[nH]c(C34CCC(O)(CC3)CC4)nc21

Ratio Ki [7]: 69
Ratio Ki [8]: 400
Activity [6]: 74%
Structure (SMILES): CCCN1C(=O)N2C[C@@H](C(C)C)N=C2c2[nH]c(C34CCC(CCC(=O)O)(CC3)CC4)nc21

Kb (Adenosine receptor A1 [1]): 0.126 nM
Ki (Adenosine receptor A1 [2]): 35 nM
Ki (Adenosine receptor A2b): 2000 nM
Ki (Adenosine receptor A2a [3]): 1100 nM
Ki (Adenosine receptor A3): > 10000 nM
Ki (Adenosine receptor A2a [4]): 1600 nM
Ki (Adenosine receptor A1 [5]): 4 nM
Structure (SMILES): CCCN1C(=O)N2C[C@@H](C(C)C)N=C2c2[nH]c(C34CCC(O)(CC3)CC4)nc21

Ki (Adenosine receptor A1 [5]): > 250 nM
Structure (SMILES): CCCN1C(=O)N2CC[C@@H](CC)N=C2c2[nH]c(C34CCC(O)(CC3)CC4)nc21

Activity [6]: 79%
Structure (SMILES): CCCN1C(=O)N2C[C@@H](c3ccccc3)N=C2c2[nH]c(C34CCC(O)(CC3)CC4)nc21

Ki (Adenosine receptor A1 [5]): > 250 nM
Structure (SMILES): CCCN1C(=O)N2CC[C@@H](C)N=C2c2[nH]c(C34CCC(O)(CC3)CC4)nc21

Activity [6]: 91%
Ki (Adenosine receptor A1 [5]): 14 nM
Structure (SMILES): CCCN1C(=O)N2C[C@H](C(C)CC)N=C2c2[nH]c(C34CCC(O)(CC3)CC4)nc21 (stereo not given in full)

Vdss (Rattus norvegicus [10]): 0.3 L/kg
CL/F [11]: 1.6 mL/min/kg
bioavailability [12]: 99%
half-life [13]: 3.1 h
AUC(0-t) [14]: 10000 ng·h/mL
Structure (SMILES): CCCn1c(=O)c2nc(C34CCC(CCC(=O)O)(CC3)CC4)[nH]c2n(CCC)c1=O.Cl
ED50 (Rattus norvegicus [9]): 0.01 mg/kg

Vdss (Rattus norvegicus [10]): 4.1 L/kg
CL/F [11]: 18 mL/min/kg
bioavailability [12]: 84%
solubility [15]: 100 mg/mL
half-life [13]: 3.8 h
AUC(0-t) [14]: 800 ng·h/mL
Structure (SMILES): CCCN1C(=O)N2C[C@@H](CC)N=C2c2[nH]c(C34CCC(O)(CC3)CC4)nc21.Cl
ED50 (Rattus norvegicus [9]): 0.01 mg/kg

Ratio Ki [7]: 37
Ki (Adenosine receptor A1 [2]): 60 nM
Ki (Adenosine receptor A2b): 2200 nM
Activity [6]: 32%
Structure (SMILES): CCCN1C(=O)N2C[C@@H](C)N=C2c2[nH]c(C34CCC(O)(CC3)CC4)nc21

Ki (Adenosine receptor A1 [5]): 69 nM
Structure (SMILES): CCCN1C(=O)N2C(=NC[C@@H]2C)c2[nH]c(C34CCC(O)(CC3)CC4)nc21
